This is a sample that favours compounds with a hit; in the whole collection about 12% have one here.
WT yeast gro inh: growth inhibition of WT yeast, mitochondrial fusion screen; mitochondrial fusion phenotypic screen, WT strain; inhibition, % at 10 µM; 2.1% of 190,000 active; AID 1362; in the data active = inhibition above about 58%; tested in S. cerevisiae
ABCG2 block: inhibitors of human ABCG2 transporter, ABCB1 counter-screen | IgMXP3 cells, JC-1 efflux, flow cytometry | inhibition, % at 6.6 µM | 0.1% of 190,000 active | AID 1325;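 active = inhibition above 80%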;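 note: 0% = DMSO and 100% = nicardipine control wells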
Target sequence (Q9UNQ0 whole entry, looked up): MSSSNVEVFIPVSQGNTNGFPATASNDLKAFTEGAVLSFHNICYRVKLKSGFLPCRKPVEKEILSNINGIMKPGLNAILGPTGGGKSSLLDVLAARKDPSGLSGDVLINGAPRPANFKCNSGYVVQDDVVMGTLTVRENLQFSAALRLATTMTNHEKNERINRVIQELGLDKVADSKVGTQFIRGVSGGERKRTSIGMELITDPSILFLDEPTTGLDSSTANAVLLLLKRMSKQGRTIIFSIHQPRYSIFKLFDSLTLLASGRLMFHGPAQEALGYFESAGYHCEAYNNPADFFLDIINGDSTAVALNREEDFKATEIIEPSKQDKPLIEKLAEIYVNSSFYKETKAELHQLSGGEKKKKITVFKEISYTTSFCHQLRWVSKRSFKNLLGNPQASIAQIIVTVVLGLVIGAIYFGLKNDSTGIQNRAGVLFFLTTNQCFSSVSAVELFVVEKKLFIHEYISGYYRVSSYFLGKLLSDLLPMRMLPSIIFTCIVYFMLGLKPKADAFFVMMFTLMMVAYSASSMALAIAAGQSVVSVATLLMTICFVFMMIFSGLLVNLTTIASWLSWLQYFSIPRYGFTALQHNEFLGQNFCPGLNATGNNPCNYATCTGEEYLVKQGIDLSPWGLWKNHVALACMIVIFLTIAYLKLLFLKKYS
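Test system: IgMXP3 (ABCG2) plus far-red-tagged CCRF-Adr (ABCB1) cells. Reagent: JC-1 dye as substrate. Timing: 10 min exposure at 25 °C with rotation, no wash. Measured by: flow cytometric JC-1 green MFI at 530 nm. Read-out: percent efflux inhibition, scaled nicardipine 100% to DMSO 0%. Control set: nicardipine and DMSO wells.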
L major viab: Leishmania major promastigote growth inhibition. Leishmania major promastigotes, resazurin fluorescence viability. inhibition, % at 10 µM. 9% of 200,000 active. AID 1063; in the data active = inhibition above about 50%;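 note: promastigotes grown with compound for 44 hours at 28 °C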
RAM inhibit: yeast RAM network inhibition | S. cerevisiae dse1pr::URA3 reporter, 5-FOA growth OD615, 2 d; analog-sensitive cbk1-as2 kinase mutant strain | inhibition, % at 50 µM | AID 868 | 1.8% of 190,000 active;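 active = inhibition above a set limit, 3 SD over mean compound inhibition, cut at about 8.4% in these data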;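 note: 0% = DMSO-only wells with no growth and 100% = 10 µM 1-NA-PP1 full growth; inhibition rescues growth on 5-FOA so higher OD means more RAM inhibition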
ABCB1 inh: inhibitors of human ABCB1 transporter, ABCG2 counter-screen; 0.067% of 190,000 active; AID 1326; inhibition, % at 6.6 µM; CCRF-Adr cells, JC-1 efflux, flow cytometry; P08183; in the data active = inhibition above about 40%;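 note: 0% = vehicle and 100% = reference inhibitor; higher value means more JC-1 retained so stronger ABCB1 efflux block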
The depositor's hits bear a star.

SMILES | WT yeast gro inh | ABCG2 block | L major viab | RAM inhibit | ABCB1 inh
COc1ccccc1N1CCN(C(=O)c2ccc3[nH]c4c(c3c2)CC(C)CC4)CC1 (configuration not stated) | 72* | 35 | 99* | 5 | 6
CC(C)N1CCC2(CC1)N=C(c1ccc3c(c1)OCO3)CC(c1cc(Cl)ccc1O)N2 (configuration not stated) | 46 | 3 | 100* | 0 | 0
CCCc1cc(C(=O)Cc2ccc(C(=O)OCC)o2)c(O)cc1O | 10 | -2 | -5 | 4 | 0
COc1ccc(F)cc1C(=O)C1CCCN(C(=O)c2ocnc2C)C1 (configuration not stated) | -11 | 0 | -7 | 0 | 0
O=C(CCCc1ccccc1)c1ccc2c(c1)OCCO2 | 4 | -3 | -2 | -1 | -1
COc1ccc(CNC(=O)CCn2c(=O)oc3ccccc32)c(OC)c1 | 8 | -1 | 0 | 1 | 0
CCCCCCC1(C)NC(=S)N(c2ccccc2)N1 (configuration not stated) | 17 | 5 | 51* | 0 | 1
O=C(Nc1ccccc1)c1ccc(-c2ccc(Br)cc2)o1 | 74* | 10 | 26 | 3 | 0
CCCOc1ccc(C(=O)C(CN2CCCC2)c2ccccc2)cc1 (configuration not stated) | 32 | 2 | 100* | 1 | 1
O=c1[nH]c2cc([N+](=O)[O-])c([N+](=O)[O-])cc2[nH]c1=O | -11 | 4 | 4 | 1 | 0
O=C(O)C1CCCN(S(=O)(=O)c2ccc3c(c2)OCCO3)C1 (configuration not stated) | -5 | 4 | -7 | -1 | 1
O=C1CCc2ccc(NC(=O)C3CC3)cc2N1 | -14 | 8 | 3 | 0 | 0
O=c1c(Cl)c(NCc2ccccc2Cl)cnn1C12CC3CC(CC(C3)C1)C2 | 35 | -5 | 84* | 3 | -2
CCCCc1c(C)nn(-c2nnc3c4ccccc4n(CC)c3n2)c1C | 68* | 21 | 37 | 0 | 4
Cc1cc(C)cc(N(CC(=O)NCCSCc2ccccc2)S(C)(=O)=O)c1 | -7 | 1 | 5 | 0 | 1
CN(C)/C=N/S(=O)(=O)c1cccn1-c1ncc(C(F)(F)F)cc1Cl | 2 | 4 | 1 | 3 | 1
Cc1ccc(NC(=S)NCC2CCN(C(C)c3ccccc3)C2)cc1 (configuration not stated) | 10 | 1 | 78* | 0 | 1
Cc1ccc(C)c(NC(=S)N/N=C/C(C)c2ccccc2)c1 (configuration not stated) | 23 | 2 | 29 | 1 | 0
CCN1C(=O)c2cccc3c(S(=O)(=O)Nc4ccccc4OC)ccc1c23 | 33 | 22 | 17 | 1 | 5
CCOc1ccccc1-c1nc(C(N)=O)c2[nH]c(=O)n(-c3ccccc3)c2n1 | -4 | 2 | 19 | 9.7* | 1
Cc1sc(NC(=S)Nc2ccc(F)cc2)c(C(N)=O)c1C | 8 | -2 | 4 | 3 | -1
COC(=O)c1ccc(NC(=S)NC2CC3CCC2C3)cc1 (configuration not stated) | 43 | 15 | 73* | 6 | 2
Cc1ccc(N/C(N)=N/c2nc(C)cc(N3CCCCC3)n2)c(C)c1 | 17 | 0 | 100* | 0 | 2
COC(=O)c1ccc(C(C(=O)NC2CCCCC2)N(CCc2ccccc2)C(=O)Cc2cccs2)cc1 (configuration not stated) | -14 | 2 | -6 | 5 | 0
CCN(C(=O)CSC1=Nc2ccccc2C2CC=NN12)C1CCS(=O)(=O)C1 (configuration not stated) | 3 | 5 | 7 | 0 | 1
SMILES | WT yeast gro inh | ABCG2 block | L major viab | RAM inhibit | ABCB1 inh
Cc1cc(C)n(C(=O)c2ccc([N+](=O)[O-])cc2[N+](=O)[O-])n1 | 0 | 7 | 99* | -1 | 1
COc1cc(NS(=O)(=O)c2ccc3c(c2)n(C)c(=O)n3C)cc(OC)c1 | -3 | -2 | 33 | 0 | 0
CCOc1ccc(-c2nnn(CC(=O)Nc3cc(OC)cc(OC)c3)n2)cc1OCC | -11 | 1 | -4 | 4 | 0
COc1ccc(NC(=O)c2n[nH]c(=O)c3ccccc23)cc1S(=O)(=O)N1CCCCC1 | -3 | 19 | 7 | 5 | 0
COc1ncccc1-c1nnn(-c2ccc(Cl)c(Cl)c2)n1 | 22 | 1 | -1 | 8.8* | 1
CCOC(=O)c1sc(NC(=O)CSc2nc3ccccc3o2)c(C(=O)OCC)c1C | 7 | 8 | 5 | 8 | 1
COc1ccc(-c2nc(-c3ccccc3)c(-c3cc([N+](=O)[O-])ccc3C)[nH]2)cc1O | 14 | 0 | 32 | 0 | 0
COCCn1c(-c2cccc([N+](=O)[O-])c2)nc2c1c(=O)[nH]c(=O)n2Cc1ccccc1 | -14 | 11 | 84* | 1 | 3
CC1(C)Cc2c(sc3c2c(=N)n(Cc2ccco2)c(=O)n3Cc2ccc(Cl)cc2)CO1 | 38 | 1 | 15 | 2 | 1
COc1ccc(Sc2nnc(Cc3ccccc3)c3ccccc23)cc1 | 7 | 22 | 85* | 5 | 1
CC(=O)N1CCc2c(sc(NC(=O)c3ccc([N+](=O)[O-])o3)c2C#N)C1 | -1 | -4 | 98* | 2 | -2
COc1ccccc1/C=N/NC(=O)CCn1cnc2ccccc21 | 2 | 16 | 1 | 1 | 1
c1ccc(Cn2c(CNc3nc4ccccc4n3CCN3CCCCC3)nc3ccccc32)cc1 | 64* | 7 | 100* | 0 | 27
COc1ccc(-c2cc(C(F)(F)F)nc(NCc3cccs3)n2)cc1 | 16 | 22 | 0 | 6 | 5
CCCCn1c2c(c(=N)c3c1CCC3)CCC2 | 23 | 1 | 100* | 1 | 0
c1ccc(-c2csc(Nc3cccnc3)n2)nc1 | -2 | 6 | 58* | 1 | 0
CN1/C(=C\C=Nc2cc(S(=O)(=O)N3CCOCC3)ccc2N2CCOCC2)C(C)(C)c2ccccc21 | 4 | -7 | 7 | 3 | 0
CC[n+]1c(/C=C2\C=C(C)CC(C)(C)C2)sc2ccccc21 | 14 | 21 | 100* | 2 | -1
COc1ccc(CC2(CO)CCN(Cc3ccc4nsnc4c3)CC2)cc1 | 6 | 0 | 88* | -1 | 0
COc1cc2c(cc1OC)CN(C(=O)c1ccc(S(=O)(=O)N(C)c3ccccc3)cc1)CC2 | 3 | 10 | 99* | 3 | 4
CNC(=S)N(Cc1ccc(OC)cc1)Cc1cc2ccc(C)cc2[nH]c1=O | -10 | 20 | 6 | 6 | -2
Cc1ccc(OCC(=O)Nc2cnn(CCCC(=O)O)c2)c([N+](=O)[O-])c1 | 0 | 0 | 1 | 3 | 0
CCn1c(CNc2ccc(C(=O)O)cc2)nc2ccccc21 | -4 | 1 | -1 | -1 | 0
CN(C(=O)COc1ccc([N+](=O)[O-])cc1)C1CCS(=O)(=O)C1 (configuration not stated) | 6 | 0 | -5 | 0 | 0
Cc1ccc2c(c1)cc(CN(Cc1cccs1)C(=O)c1ccco1)c1nnnn12 | 53 | 49 | 37 | 5 | 34

Compound activity as filed in PubChem.
